# Laboratory results published in ChEMBL document CHEMBL1828575, “Design, synthesis and antiproliferative activities of biarylolefins based on polyhydroxylated and carbohydrate scaffolds” (Eur J Med Chem, 2011).
# What was measured:
# Assay type in all cases: functional
# NCI-H322M [1] = assay: Antitumor activity against human NCI-H322M cells after 48 hrs by SRB assay
# How it was run: (§1)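 NCI60 panel in RPMI 1640 with 5% FBS and 2 mM L-glutamine. Cells were plated at 5000–40,000/well by doubling time, held 24 h, then time-zero plates were TCA-fixed. Five concentrations (10-fold or half-log dilutions of DMSO stocks) were applied for 48 h at 37 °C, 5% CO2. Cells were fixed with cold TCA (10% final adherent, 16% suspension) and stained with 0.4% SRB. Bound dye was dissolved in 10 mM Tris and read at 515 nm. GI50, TGI and LC50 were calculated per line.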
# OVCAR-8 = assay: Antitumor activity against human OVCAR8 cells after 48 hrs by SRB assay; conditions: OVCAR-8, 48 h; how it was run: as §1
# SR = assay: Antitumor activity against human SR cells after 48 hrs by SRB assay
# How it was run: (§2)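 NCI60 panel cells grown in RPMI 1640 with 5% FBS and 2 mM L-glutamine, plated at 5000–40,000 cells/well and preincubated 24 h at 37 °C, 5% CO₂. Compound was added from DMSO at five concentrations, 10-fold or 1/2 log dilutions, then incubated 48 h.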
# TK-10 = assay: Antitumor activity against human TK10 cells after 48 hrs by SRB assay; conditions: TK-10, 48 h; how it was run: as §2
# DU-145 = assay: Antitumor activity against human DU145 cells after 48 hrs by SRB assay; conditions: DU-145, 48 h; how it was run: as §1
# A549 [2] = assay: Cytotoxicity against human A549 cells assessed as cellular growth at 10 uM after 48 hrs by SRB assay
# How it was run: (§3)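 NCI60 single-dose screen of cells in RPMI 1640 with 5% FBS and 2 mM L-glutamine, preincubated 24 h at 37 °C, 5% CO₂. Cells were then exposed 48 h to compound added from DMSO stock. TCA-fixed, stained with 0.4% SRB in 1% acetic acid, dye solubilised in 10 mM Tris base and read at 515 nm. Growth is given as percent of untreated control.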
# NCI-H322M [3] = assay: Cytotoxicity against human NCI-H322M cells assessed as cellular growth at 10 uM after 48 hrs by SRB assay
# How it was run: (§4)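 NCI-60 panel lines grown in RPMI 1640 with 5% FBS and 2 mM L-glutamine. Plated at 5000–40,000 cells/well and preincubated 24 h at 37 °C, 5% CO₂, with time-zero plates fixed in TCA. Compounds, dissolved in DMSO and diluted in medium, were applied for 48 h. Cells were TCA-fixed (10% final for adherent, 16% for suspension) and stained with 0.4% SRB in 1% acetic acid. Dye was solubilised in 10 mM Tris base and read at 515 nm; growth was expressed as a percentage of untreated control.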
# MOLT-4 = assay: Cytotoxicity against human MOLT4 cells assessed as cellular growth at 10 uM after 48 hrs by SRB assay; how it was run: as §4
# HCT-15 = assay: Cytotoxicity against human HCT15 cells assessed as cellular growth at 10 uM after 48 hrs by SRB assay; how it was run: as §3
# RPMI-8226 = assay: Cytotoxicity against human RPMI8226 cells assessed as cellular growth at 10 uM after 48 hrs by SRB assay; how it was run: as §4
# OVCAR-5 = assay: Cytotoxicity against human OVCAR5 cells assessed as cellular growth at 10 uM after 48 hrs by SRB assay; how it was run: as §4
# EKVX = assay: Cytotoxicity against human EKVX cells assessed as cellular growth at 10 uM after 48 hrs by SRB assay; how it was run: as §3
# HT-29 [4] = assay: Cytotoxicity against human HT-29 cells assessed as cellular growth at 10 uM after 48 hrs by SRB assay; how it was run: as §3
# A549 [5] = assay: Antitumor activity against human A549 cells after 48 hrs by SRB assay; conditions: A549, 48 h; how it was run: as §1
# SF-295 = assay: Antitumor activity against human SF295 cells after 48 hrs by SRB assay; conditions: SF-295, 48 h; how it was run: as §1
# HT-29 [6] = assay: Antiproliferative activity against human HT-29 cells after 48 hrs by SRB assay; conditions: HT-29, 48 h; how it was run: as §1
# 786-0 = assay: Cytotoxicity against human 786-0 cells assessed as cellular growth at 10 uM after 48 hrs by SRB assay; how it was run: as §3
# NCI-H460 = assay: Cytotoxicity against human NCI-H460 cells assessed as cellular growth at 10 uM after 48 hrs by SRB assay; how it was run: as §4
# SF-539 = assay: Antitumor activity against human SF539 cells after 48 hrs by SRB assay; conditions: SF-539, 48 h; how it was run: as §2
# PC-3 [7] = assay: Antitumor activity against human PC3 cells after 48 hrs by SRB assay; conditions: PC-3, 48 h; how it was run: as §1
# KM12 = assay: Cytotoxicity against human KM12 cells assessed as cellular growth at 10 uM after 48 hrs by SRB assay; how it was run: as §3
# PC-3 [8] = assay: Cytotoxicity against human PC3 cells assessed as cellular growth at 10 uM after 48 hrs by SRB assay; how it was run: as §4
# UACC-257 = assay: Antitumor activity against human UACC257 cells after 48 hrs by SRB assay; conditions: UACC-257, 48 h; how it was run: as §2
# CCRF-CEM = assay: Cytotoxicity against human CCRF-CEM cells assessed as cellular growth at 10 uM after 48 hrs by SRB assay; how it was run: as §3
# [9] = read-out: LC50 (the source's name)
# [10] = read-out: pLC50 (the source's name) (converted)
smiles,measurement,setting,value
COc1cc(/C(=C2\O[C@@H]([C@H]3COC(C)(C)O3)[C@H]3OC(C)(C)O[C@@H]23)c2ccc3ccccc3c2)cc(OC)c1OC,GI50,NCI-H322M [1]; read-out: GI50,6.74 µM
same,CC50,NCI-H322M [1]; [9],> 100 µM
same,TGI,NCI-H322M [1]; read-out: TGI,> 100 µM
same,GI50,NCI-H322M [1]; read-out: pGI50 (converted),5.75 µM
same,CC50,NCI-H322M [1]; [10],> 100 µM
same,TGI,NCI-H322M [1]; read-out: pTGI,> 100 µM
same,GI50,OVCAR-8; read-out: GI50,3.69 µM
same,CC50,OVCAR-8; [9],> 100 µM
same,TGI,OVCAR-8; read-out: TGI,> 100 µM
same,GI50,OVCAR-8; read-out: pGI50 (converted),4.37 µM
same,CC50,OVCAR-8; [10],> 100 µM
same,TGI,OVCAR-8; read-out: pTGI,> 100 µM
same,GI50,SR; read-out: GI50,> 100 µM
same,CC50,SR; [9],> 100 µM
same,TGI,SR; read-out: TGI,> 100 µM
same,GI50,SR; read-out: pGI50 (converted),100 µM
same,CC50,SR; [10],> 100 µM
same,TGI,SR; read-out: pTGI,> 100 µM
same,GI50,TK-10; read-out: GI50,3.2 µM
same,CC50,TK-10; [9],> 100 µM
same,TGI,TK-10; read-out: TGI,7.2 µM
same,GI50,TK-10; read-out: pGI50 (converted),3.16 µM
same,CC50,TK-10; [10],> 100 µM
same,TGI,TK-10; read-out: pTGI (converted),7.24 µM
same,GI50,DU-145; read-out: GI50,4.33 µM
same,CC50,DU-145; [9],> 100 µM
same,TGI,DU-145; read-out: TGI,> 100 µM
same,GI50,DU-145; read-out: pGI50 (converted),4.37 µM
same,CC50,DU-145; [10],> 100 µM
same,TGI,DU-145; read-out: pTGI (converted),> 100 µM
same,Activity,A549 [2],-9.4%
same,Activity,NCI-H322M [3],55.06%
same,Activity,MOLT-4,62.4%
same,Activity,HCT-15,59.71%
same,Activity,RPMI-8226,36.83%
same,Activity,OVCAR-5,38.17%
same,Activity,EKVX,53.7%
same,Activity,HT-29 [4],40.98%
same,GI50,A549 [5]; read-out: GI50,3.09 µM
same,CC50,A549 [5]; [9],> 100 µM
same,TGI,A549 [5]; read-out: TGI,9.55 µM
same,GI50,A549 [5]; read-out: pGI50 (converted),3.09 µM
same,CC50,A549 [5]; [10],> 100 µM
same,TGI,A549 [5]; read-out: pTGI (converted),9.55 µM
same,GI50,SF-295; read-out: GI50,6.92 µM
same,CC50,SF-295; [9],> 100 µM
same,TGI,SF-295; read-out: TGI,52.1 µM
same,GI50,SF-295; read-out: pGI50 (converted),6.92 µM
same,CC50,SF-295; [10],> 100 µM
same,TGI,SF-295; read-out: pTGI (converted),52.5 µM
same,LC50 (50% net cell kill),HT-29 [6],> 100 µM
same,GI50,HT-29 [6]; read-out: GI50,6 µM
same,TGI,HT-29 [6]; read-out: TGI,> 100 µM
same,GI50,HT-29 [6]; read-out: pGI50 (converted),6.03 µM
same,CC50,HT-29 [6]; [10],> 100 µM
same,TGI,HT-29 [6]; read-out: pTGI (converted),> 100 µM
same,Activity,786-0,-1.42%
same,Activity,NCI-H460,43.38%
same,GI50,SF-539,14.3 µM
same,TGI,SF-539,79 µM
same,CC50,SF-539; [9],> 100 µM
same,GI50,PC-3 [7]; read-out: GI50,5.71 µM
same,CC50,PC-3 [7]; [9],> 100 µM
same,TGI,PC-3 [7]; read-out: TGI,> 100 µM
same,GI50,PC-3 [7]; read-out: pGI50 (converted),5.75 µM
same,CC50,PC-3 [7]; [10],> 100 µM
same,TGI,PC-3 [7]; read-out: pTGI,> 100 µM
same,Activity,KM12,33.42%
same,Activity,PC-3 [8],26.98%
same,GI50,UACC-257; read-out: GI50,4.28 µM
same,CC50,UACC-257; [9],> 100 µM
same,TGI,UACC-257; read-out: TGI,23.8 µM
same,GI50,UACC-257; read-out: pGI50 (converted),4.27 µM
same,CC50,UACC-257; [10],> 100 µM
same,TGI,UACC-257; read-out: pTGI (converted),24 µM
same,Activity,CCRF-CEM,82.21%
